ChEMBL document CHEMBL1828597, “Tyrosyl-tRNA synthetase inhibitors as antibacterial agents: synthesis, molecular docking and structure-activity relationship analysis of 3-aryl-4-arylaminofuran-2(5H)-ones” (Eur J Med Chem, 2011)
Converted amounts (≈) assume the structure as drawn.

What was measured:
[1] = system: Candida albicans; assay: Antifungal activity against Candida albicans ATCC 10231 after 48 hrs by MTT assay; details: ATCC 10231, 48 h
[2] = system: Escherichia coli; assay: Antibacterial activity against Escherichia coli ATCC 35218 after 24 hrs by MTT assay; assay type: functional; details: ATCC 35218, 24 h
Method in brief: (§1)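 LB medium, inocula of about 10⁵ cfu/mL in 96-well plates against serially diluted compounds (DMSO stock diluted in 50% v/v DMSO/PBS), 37 °C for 24 h. Read-out: PBS containing 2 mg/mL MTT added for 4–5 h at room temperature, wells emptied, solubilizer added for 12 h at room temperature, then OD at 550 nm. MIC₅₀ from this colorimetric read.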

[3] = system: Bacillus subtilis; assay: Antibacterial activity against Bacillus subtilis ATCC 6633 after 24 hrs by MTT assay; assay type: functional; details: ATCC 6633, 24 h
Method in brief: as §1

[4] = system: Staphylococcus aureus; assay: Antibacterial activity against Staphylococcus aureus ATCC 25923 after 24 hrs by MTT assay; assay type: functional; details: ATCC 25923, 24 h
Method in brief: as §1

[5] = Inhibition of Staphylococcus aureus TyrRS assessed as inhibition of [3H]tyrosine incorporation after 10 mins by liquid scintillation counting

MIC50 [1] | MIC50 [2] | MIC50 [3] | MIC50 [4] | IC50 [5] | SMILES
> 50 µg/mL | > 50 µg/mL | > 50 µg/mL | > 50 µg/mL | 63.3 µM | O=C1OCC(Nc2ccc([N+](=O)[O-])cc2)=C1c1ccc(Br)cc1
46.8 µg/mL (≈ 146 µM) | > 50 µg/mL | 47.5 µg/mL (≈ 148 µM) | 21.5 µg/mL (≈ 67.2 µM) | 15.7 µM | O=C1OCC(Nc2ccccc2Cl)=C1c1cccc(Cl)c1
18.7 µg/mL (≈ 45.7 µM) | > 50 µg/mL | 31.6 µg/mL (≈ 77.2 µM) | 6.5 µg/mL (≈ 15.9 µM) | 5.4 µM | O=C1OCC(Nc2ccc(Br)cc2)=C1c1cccc(Br)c1
12.2 µg/mL (≈ 38.1 µM) | > 50 µg/mL | 11.7 µg/mL (≈ 36.5 µM) | 4.6 µg/mL (≈ 14.4 µM) | 4.3 µM | O=C1OCC(Nc2cccc(Cl)c2)=C1c1cccc(Cl)c1
10.2 µg/mL (≈ 30.3 µM) | > 50 µg/mL | 9.8 µg/mL (≈ 29.2 µM) | 2.9 µg/mL (≈ 8.63 µM) | 3.5 µM | O=C1OCC(Nc2cc(Cl)cc(Cl)c2)=C1c1ccc(O)cc1
> 50 µg/mL | > 50 µg/mL | > 50 µg/mL | > 50 µg/mL | 89.9 µM | O=C1OCC(Nc2ccccc2Cl)=C1c1ccccc1
> 50 µg/mL | > 50 µg/mL | > 50 µg/mL | > 50 µg/mL | 49.7 µM | O=C1OCC(Nc2ccccc2[N+](=O)[O-])=C1c1cccc(Cl)c1
28.6 µg/mL (≈ 67 µM) | > 50 µg/mL | 38.6 µg/mL (≈ 90.4 µM) | 10.2 µg/mL (≈ 23.9 µM) | 9.2 µM | O=C1OCC(Nc2cc(Br)cc(Br)c2)=C1c1ccc(F)cc1
> 50 µg/mL | > 50 µg/mL | > 50 µg/mL | > 50 µg/mL | 17.5 µM | COc1cc(NC2=C(c3ccc(Br)cc3)C(=O)OC2)cc(OC)c1
> 50 µg/mL | > 50 µg/mL | > 50 µg/mL | > 50 µg/mL | 67.3 µM | O=C1OCC(Nc2ccccc2[N+](=O)[O-])=C1c1ccc(Br)cc1
> 50 µg/mL | > 50 µg/mL | > 50 µg/mL | 25.2 µg/mL (≈ 72.8 µM) | 15.4 µM | O=C1OCC(Nc2cccc(O)c2)=C1c1ccc(Br)cc1
> 50 µg/mL | > 50 µg/mL | > 50 µg/mL | 39 µg/mL (≈ 118 µM) | 25.6 µM | O=C1OCC(Nc2ccccn2)=C1c1ccc(Br)cc1
8.5 µg/mL (≈ 17.4 µM) | > 50 µg/mL | 8.8 µg/mL (≈ 18 µM) | 2.3 µg/mL (≈ 4.71 µM) | 1.9 µM | O=C1OCC(Nc2cc(Br)cc(Br)c2)=C1c1cccc(Br)c1
> 50 µg/mL | > 50 µg/mL | > 50 µg/mL | > 50 µg/mL | 97.6 µM | COc1ccc(NC2=C(c3ccc(Br)cc3)C(=O)OC2)cc1
> 50 µg/mL | > 50 µg/mL | > 50 µg/mL | > 50 µg/mL | 44.6 µM | O=C1OCC(Nc2cccc([N+](=O)[O-])c2)=C1c1ccccc1
41.8 µg/mL (≈ 102 µM) | > 50 µg/mL | > 50 µg/mL | 23.1 µg/mL (≈ 56.5 µM) | 11.4 µM | O=C1OCC(Nc2ccc(Br)cc2)=C1c1ccc(Br)cc1
 |  | 0.42 µg/mL (≈ 0.867 µM) | 1.1 µg/mL (≈ 2.27 µM) |  | NC[C@H]1O[C@H](O[C@H]2[C@H](O)[C@@H](O[C@H]3O[C@H](CO)[C@@H](O)[C@H](N)[C@H]3O)[C@H](N)C[C@@H]2N)[C@H](O)[C@@H](O)[C@@H]1O [KANAMYCIN]
> 50 µg/mL | > 50 µg/mL | > 50 µg/mL | 49.4 µg/mL (≈ 156 µM) | 32.5 µM | COc1ccccc1NC1=C(c2cccc(Cl)c2)C(=O)OC1
49.3 µg/mL (≈ 135 µM) | > 50 µg/mL | > 50 µg/mL | 34.6 µg/mL (≈ 94.9 µM) | 21 µM | O=C1OCC(Nc2ccccc2Cl)=C1c1ccc(Br)cc1

MIC50 [1] | MIC50 [2] | MIC50 [3] | MIC50 [4] | IC50 [5] | SMILES
> 50 µg/mL | > 50 µg/mL | > 50 µg/mL | > 50 µg/mL | > 100 µM | Cc1ccc(NC2=C(c3ccc(Br)cc3)C(=O)OC2)cc1
> 50 µg/mL | > 50 µg/mL | > 50 µg/mL | 45.8 µg/mL (≈ 133 µM) | 29.4 µM | CN(C1=C(c2ccc(Br)cc2)C(=O)OC1)c1ccccc1
21.7 µg/mL (≈ 59.3 µM) | > 50 µg/mL | 19.4 µg/mL (≈ 53 µM) | 7.1 µg/mL (≈ 19.4 µM) | 6.3 µM | O=C1OCC(Nc2cc(F)cc(F)c2)=C1c1ccc(Br)cc1
9 µg/mL (≈ 24.7 µM) | > 50 µg/mL | 11.3 µg/mL (≈ 31 µM) | 2.5 µg/mL (≈ 6.86 µM) | 1.7 µM | O=C1OCC(Nc2cccc(Cl)c2)=C1c1ccc(Br)cc1
9.7 µg/mL (≈ 30.3 µM) | > 50 µg/mL | 10.9 µg/mL (≈ 34 µM) | 3.3 µg/mL (≈ 10.3 µM) | 2.4 µM | O=C1OCC(Nc2cccc(Cl)c2)=C1c1ccc(Cl)cc1
7.2 µg/mL (≈ 20.6 µM) | > 50 µg/mL | 9.6 µg/mL (≈ 27.4 µM) | 1.8 µg/mL (≈ 5.14 µM) | 1.6 µM | COc1ccc(C2=C(Nc3cc(Cl)cc(Cl)c3)COC2=O)cc1
37.5 µg/mL (≈ 114 µM) | > 50 µg/mL | 41.7 µg/mL (≈ 126 µM) | 27.8 µg/mL (≈ 84.2 µM) | 16.6 µM | O=C1OCC(Nc2ccccc2)=C1c1ccc(Br)cc1
> 50 µg/mL | > 50 µg/mL | > 50 µg/mL | > 50 µg/mL | 36.8 µM | COc1ccccc1NC1=C(c2ccc(Br)cc2)C(=O)OC1
> 50 µg/mL | > 50 µg/mL | > 50 µg/mL | > 50 µg/mL | > 100 µM | O=C1OCC(Nc2ccccc2[N+](=O)[O-])=C1c1ccccc1
26.3 µg/mL (≈ 70.1 µM) | > 50 µg/mL | 28.6 µg/mL (≈ 76.2 µM) | 10.8 µg/mL (≈ 28.8 µM) | 10.3 µM | O=C1OCC(Nc2cccc([N+](=O)[O-])c2)=C1c1ccc(Br)cc1
5.4 µg/mL (≈ 13.5 µM) | > 50 µg/mL | 1.2 µg/mL (≈ 3.01 µM) | 0.06 µg/mL (≈ 0.15 µM) | 0.09 µM | O=C1OCC(Nc2cc(Cl)cc(Cl)c2)=C1c1cccc(Br)c1
41.8 µg/mL (≈ 146 µM) | > 50 µg/mL | > 50 µg/mL | 32.1 µg/mL (≈ 112 µM) | 20.8 µM | O=C1OCC(Nc2cccc(Cl)c2)=C1c1ccccc1
5.8 µg/mL (≈ 14.5 µM) | > 50 µg/mL | 2.2 µg/mL (≈ 5.51 µM) | 0.42 µg/mL (≈ 1.05 µM) | 0.39 µM | O=C1OCC(Nc2cc(Cl)cc(Cl)c2)=C1c1ccc(Br)cc1
 | 2 µg/mL (≈ 5.98 µM) |  |  |  | CC1(C)S[C@@H]2[C@H](NC(=O)Cc3ccccc3)C(=O)N2[C@H]1C(=O)O [PENICILLIN G]
10.1 µg/mL (≈ 28.5 µM) | > 50 µg/mL | 13.4 µg/mL (≈ 37.8 µM) | 2.9 µg/mL (≈ 8.18 µM) | 2.9 µM | O=C1OCC(Nc2cc(Cl)cc(Cl)c2)=C1c1cccc(Cl)c1
> 50 µg/mL | > 50 µg/mL | > 50 µg/mL | > 50 µg/mL | 85.2 µM | O=C1OCC(Nc2ccc(O)cc2)=C1c1ccc(Br)cc1
25.7 µg/mL (≈ 70.5 µM) | > 50 µg/mL | > 50 µg/mL | 12.6 µg/mL (≈ 34.6 µM) | 15.2 µM | O=C1OCC(Nc2ccc(Cl)cc2)=C1c1ccc(Br)cc1
49.2 µg/mL (≈ 101 µM) | > 50 µg/mL | > 50 µg/mL | 23.5 µg/mL (≈ 48.2 µM) | 13.6 µM | O=C1OCC(Nc2cc(Br)cc(Br)c2)=C1c1ccc(Br)cc1

SMILES | MIC50 [1] | MIC50 [2] | MIC50 [3] | MIC50 [4] | IC50 [5]
CC(=O)N1CCN(c2ccc(OCC3COC(Cn4ccnc4)(c4ccc(Cl)cc4Cl)O3)cc2)CC1 (centres undefined) [KETOCONAZOLE] | 4.1 µg/mL (≈ 7.71 µM) |  |  |  | 
